From ChEMBL document CHEMBL1154191, “Evaluation of spirocyclic 3-(3-fluoropropyl)-2-benzofurans as sigma1 receptor ligands for neuroimaging with positron emission tomography” (J Med Chem, 2009)

How the values were obtained:
Heart [1] = experiment: Biodistribution in CD1 mouse heart assessed per gram of wet tissue at 400 to 600 kBq, iv after 120 mins post-injection by gamma counting; assay type: ADME, organism-based; conditions: in vivo, 2 h
How it was run: (§1)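 Female CD-1 mice (~8-12 weeks, 20-28 g) were fasted 24 h with free water. Conscious mice got 400-600 kBq [¹⁸F] tracer in saline by tail vein. At 5, 30, 60 or 120 min (n=4-5 per time) they were anesthetized, blood and urine sampled, then killed by cervical dislocation. Organs were weighed and γ-counted, giving % ID/g wet tissue.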

Muscle tissue [2] = experiment: Biodistribution in CD1 mouse muscle assessed per gram of wet tissue at 400 to 600 kBq, iv after 120 mins post-injection by gamma counting; assay type: ADME, organism-based; conditions: in vivo, 2 h
How it was run: (§2)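 Female CD-1 mice (~8-12 weeks, 20-28 g), habituated ≥48 h and fasted 24 h with water available. The [18F] tracer (>150 GBq/μmol at end of synthesis) was given in 200 μL saline into the tail vein of conscious animals. At each time point, n=4-5, mice were anaesthetised, blood and urine sampled, then killed by cervical dislocation. Organs were weighed and γ-counted, and values calculated as % ID/g wet tissue.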

Liver [3] = experiment: Biodistribution in CD1 mouse liver assessed per gram of wet tissue at 400 to 600 kBq, iv after 5 mins post-injection by gamma counting; assay type: ADME, organism-based; conditions: in vivo; how it was run: as §2
Femur = experiment: Biodistribution in CD1 mouse femur assessed per gram of wet tissue per gram of wet tissue at 400 to 600 kBq, iv after 60 mins post-injection by gamma counting in presence of 1 mg/kg, ip sigma 1/sigma 2 receptor antagonist haloperidol treated before compound addition; assay type: organism-based; set-up: dose 1 mg/kg, route intravenous; conditions: in vivo, 1 h
How it was run: (§3)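 Blocking arm in fasted female CD-1 mice (n=5). […] Animals were killed at 60 min post-injection, and organs were weighed and γ-counted as % ID/g wet tissue. Percent change was taken against the 60 min control group, with two-tailed unpaired Student's t test.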

Intestine [4] = experiment: Biodistribution in CD1 mouse intestine assessed per gram of wet tissue at 400 to 600 kBq, iv after 30 mins post-injection by gamma counting; assay type: ADME, organism-based; conditions: in vivo, 0.5 h; how it was run: as §1
Cerebellum [5] = experiment: Biodistribution in CD1 mouse cerebellum assessed per gram of wet tissue at 400 to 600 kBq, iv after 60 mins post-injection by gamma counting in presence of 1 mg/kg, ip sigma 1/sigma 2 receptor antagonist haloperidol treated before compound addition; assay type: organism-based; set-up: dose 1 mg/kg, route intravenous; conditions: in vivo, 1 h; how it was run: as §3
Blood = experiment: Biodistribution in CD1 mouse blood assessed per gram of wet tissue at 400 to 600 kBq, iv after 60 mins post-injection by gamma counting in presence of 1 mg/kg, ip sigma 1/sigma 2 receptor antagonist haloperidol treated before compound addition; assay type: organism-based; set-up: dose 1 mg/kg, route intravenous; conditions: in vivo, 1 h; how it was run: as §3
Heart [6] = experiment: Biodistribution in CD1 mouse heart assessed per gram of wet tissue at 400 to 600 kBq, iv after 60 mins post-injection by gamma counting; assay type: ADME, organism-based; conditions: in vivo, 1 h; how it was run: as §1
[7] = Biodistribution in CD1 mouse urine assessed as per gram of wet bladder at 400 to 600 kBq, iv after 30 mins post-injection by gamma counting; assay type: ADME, organism-based; conditions: in vivo, 0.5 h; how it was run: as §2
[8] = Biodistribution in CD1 mouse adrenal gland assessed per gram of wet tissue at 400 to 600 kBq, iv after 120 mins post-injection by gamma counting; assay type: ADME, organism-based; conditions: in vivo, 2 h; how it was run: as §1
Liver [9] = experiment: Biodistribution in CD1 mouse liver assessed increase in drug uptake at 400 to 600 kBq, iv after 60 mins post-injection by gamma counting in presence of 1 mg/kg, ip sigma 1/sigma 2 receptor antagonist haloperidol treated before compound addition; assay type: organism-based; set-up: dose 1 mg/kg, route intravenous; conditions: in vivo, 1 h; how it was run: as §3
Intestine [10] = experiment: Biodistribution in CD1 mouse intestine assessed per gram of wet tissue at 400 to 600 kBq, iv after 60 mins post-injection by gamma counting in presence of 1 mg/kg, ip sigma 1/sigma 2 receptor antagonist haloperidol treated before compound addition; assay type: organism-based; set-up: dose 1 mg/kg, route intravenous; conditions: in vivo, 1 h; how it was run: as §3
Liver [11] = experiment: Metabolic stability in CD1 mouse liver homogenate assessed as formation of 3-(3-Fluoropropyl)-3H-spiro[[2]benzofuran-1,4'-piperidine], 4-((3-(3-fluoropropyl)-3H-spiro[isobenzofuran-1,4'-piperidine]-1'-yl)methyl)phenol and 1-(1'-benzyl-3H-spiro[isobenzofuran-1,4'-piperidine]-3-yl)-3-fluoropropan-2-ol at 200 to 300 MBq, iv after 45 mins postinjection by radio-HPLC and radio-TLC; assay type: ADME, organism-based; conditions: in vivo, 0.75 h
How it was run: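 Mice received 200-300 MBq [18F] tracer in 200 μL 0.9% saline via the tail vein, and samples were taken at 45 and 60 min (n=2 per time). Plasma was obtained by centrifugation (2000g, 4 °C, 10 min); brain and liver were homogenised in ice-cold 50 mM TRIS-HCl pH 7.4. Samples were precipitated with ice-cold MeCN and centrifuged (4000g, 4 °C, 15 min), and supernatants were analysed by gradient radio-HPLC and radio-TLC, with HPLC fractions γ-counted.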

[12] = Biodistribution in CD1 mouse urine assessed as per gram of wet bladder at 400 to 600 kBq, iv after 120 mins post-injection by gamma counting; assay type: ADME, organism-based; conditions: in vivo, 2 h; how it was run: as §2
Mus musculus = experiment: Plasma concentration in CD1 mouse assessed per gram of wet tissue at 400 to 600 kBq, iv after 120 mins post-injection by gamma counting; assay type: ADME, organism-based; conditions: in vivo, 2 h
How it was run: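 Female CD-1 mice (~8-12 weeks, 20-28 g), fasted 24 h with free access to water. 400-600 kBq [18F] tracer in 200 μL saline given by tail vein to conscious mice. At 5, 30, 60 or 120 min pi (n=4-5 per time) mice anaesthetised, blood taken, then euthanised. Samples weighed, γ-counted, %ID/g wet tissue calculated.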

Brain = experiment: Biodistribution in CD1 mouse brain assessed per gram of wet tissue at 400 to 600 kBq, iv after 5 mins post-injection by gamma counting; assay type: ADME, organism-based; conditions: in vivo; how it was run: as §1
Pancreas [13] = experiment: Biodistribution in CD1 mouse pancreas assessed per gram of wet tissue at 400 to 600 kBq, iv after 60 mins post-injection by gamma counting; assay type: ADME, organism-based; conditions: in vivo, 1 h; how it was run: as §2
[14] = Drug uptake in CD1 mouse thymus at 400 to 600 kBq, iv after 120 mins post-injection by gamma counting relative to initial uptake; assay type: ADME, organism-based; conditions: in vivo, 2 h
How it was run: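 Organ % ID/g was measured by γ-counting after tail-vein injection of 400-600 kBq [18F] tracer in saline to fasted female CD-1 mice (n=4-5 per time). The 120 min pi value is expressed relative to the initial (5 min pi) uptake.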

Cerebellum [15] = experiment: Biodistribution in CD1 mouse cerebellum assessed per gram of wet tissue at 400 to 600 kBq, iv after 60 mins post-injection by gamma counting; assay type: ADME, organism-based; conditions: in vivo, 1 h; how it was run: as §1
Spleen = experiment: Biodistribution in CD1 mouse spleen assessed per gram of wet tissue at 400 to 600 kBq, iv after 60 mins post-injection by gamma counting; assay type: ADME, organism-based; conditions: in vivo, 1 h; how it was run: as §2
Pancreas [16] = experiment: Biodistribution in CD1 mouse pancreas assessed per gram of wet tissue at 400 to 600 kBq, iv after 120 mins post-injection by gamma counting; assay type: ADME, organism-based; conditions: in vivo, 2 h; how it was run: as §2
Cerebellum [17] = experiment: Biodistribution in CD1 mouse cerebellum assessed per gram of wet tissue at 400 to 600 kBq, iv after 30 mins post-injection by gamma counting; assay type: ADME, organism-based; conditions: in vivo, 0.5 h; how it was run: as §1
Kidney = experiment: Biodistribution in CD1 mouse kidney assessed per gram of wet tissue at 400 to 600 kBq, iv after 5 mins post-injection by gamma counting; assay type: ADME, organism-based; conditions: in vivo; how it was run: as §1
Muscle tissue [18] = experiment: Biodistribution in CD1 mouse muscle assessed per gram of wet tissue at 400 to 600 kBq, iv after 30 mins post-injection by gamma counting; assay type: ADME, organism-based; conditions: in vivo, 0.5 h; how it was run: as §2
[19] = Biodistribution in CD1 mouse thymus assessed per gram of wet tissue at 400 to 600 kBq, iv after 60 mins post-injection by gamma counting; assay type: ADME, organism-based; conditions: in vivo, 1 h; how it was run: as §2

## [18F]CCCC1OC2(CCN(Cc3ccccc3)CC2)c2ccccc21 (stereo not given)
Heart [1]
  Drug uptake: 1.52 %ID
Muscle tissue [2]
  Drug uptake: 0.97 %ID
Liver [3]
  Drug uptake: 5.54 %ID
Femur
  Drug uptake: 4.27 %ID
Intestine [4]
  Drug uptake: 6.81 %ID
Cerebellum [5]
  Drug uptake: 0.63 %ID
Blood
  Drug uptake: 0.56 %ID
Heart [6]
  Drug uptake: 2.46 %ID
[7]
  Drug uptake: 24.3 %ID
[8]
  Drug uptake: 5.86 %ID
Liver [9]
  Drug uptake: 3.89 %ID
Intestine [10]
  Drug uptake: 6.6 %ID
Liver [11]
  Activity: 45%
[12]
  Drug uptake: 49.2 %ID
Mus musculus
  Drug uptake: 0.44 %ID
Brain
  Drug uptake: 3.66 %ID
Pancreas [13]
  Drug uptake: 8.92 %ID
[14]
  Drug uptake: > 70%
Cerebellum [15]
  Drug uptake: 2.99 %ID
Spleen
  Drug uptake: 5.56 %ID
Pancreas [16]
  Drug uptake: 10.5 %ID
Cerebellum [17]
  Drug uptake: 3.71 %ID
Kidney
  Drug uptake: 12.1 %ID
Muscle tissue [18]
  Drug uptake: 1.8 %ID
[19]
  Drug uptake: 2.87 %ID
